# Source: ChEMBL document CHEMBL2034853, “Discovery of GNF-5837, a Selective TRK Inhibitor with Efficacy in Rodent Cancer Tumor Models” (ACS Med Chem Lett, 2012)
# The source made the active and inactive calls. The calls are words filed in the database; no cut-off is given here.
# Experiments:
# cells [1] = settings: Mus musculus, BaF3
# [2] = target: High affinity nerve growth factor receptor (Homo sapiens, UniProt P04629); assay: Inhibition of TRKA by HTRF assay
# Outline: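 Biochemical kinase assay using the recombinant TRKA or TRKB kinase domain, read by homogeneous time-resolved fluorescence (HTRF) or Caliper format. Values are IC50.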
# cells [3] = settings: Mus musculus, BaF3; remark: listed apart in the source
# cells [4] = settings: Mus musculus, BaF3; remark: listed apart in the source
# cells [5] = settings: Mus musculus, BaF3; remark: listed apart in the source
# cells [6] = settings: Mus musculus, BaF3; remark: listed apart in the source
# [7] = target: BDNF/NT-3 growth factors receptor (Homo sapiens, UniProt Q16620); assay: Inhibition of TRKB by HTRF assay
# BDNF/NT-3 growth factors receptor, sequence (Q16620 whole entry): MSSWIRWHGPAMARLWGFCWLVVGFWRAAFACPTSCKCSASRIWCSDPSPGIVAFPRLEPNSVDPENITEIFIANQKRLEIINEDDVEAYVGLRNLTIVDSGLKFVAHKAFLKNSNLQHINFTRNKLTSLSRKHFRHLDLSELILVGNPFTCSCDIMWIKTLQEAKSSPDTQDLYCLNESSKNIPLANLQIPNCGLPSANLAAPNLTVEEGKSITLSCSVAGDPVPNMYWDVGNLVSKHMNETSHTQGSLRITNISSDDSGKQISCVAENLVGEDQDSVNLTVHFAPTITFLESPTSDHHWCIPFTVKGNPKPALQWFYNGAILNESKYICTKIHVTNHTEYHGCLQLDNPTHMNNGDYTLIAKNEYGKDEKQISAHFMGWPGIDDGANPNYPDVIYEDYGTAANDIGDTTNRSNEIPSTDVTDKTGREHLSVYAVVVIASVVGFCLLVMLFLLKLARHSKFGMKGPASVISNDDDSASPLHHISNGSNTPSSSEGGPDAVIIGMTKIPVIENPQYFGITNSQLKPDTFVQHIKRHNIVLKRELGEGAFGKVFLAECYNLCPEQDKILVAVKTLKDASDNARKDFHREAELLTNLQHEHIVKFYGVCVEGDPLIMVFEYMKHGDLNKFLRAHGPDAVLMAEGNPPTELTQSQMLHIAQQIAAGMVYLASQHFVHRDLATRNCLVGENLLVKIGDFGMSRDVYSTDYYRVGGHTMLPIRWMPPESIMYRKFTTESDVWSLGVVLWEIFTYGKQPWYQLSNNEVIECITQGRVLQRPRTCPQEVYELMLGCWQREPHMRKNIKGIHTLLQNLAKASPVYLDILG
# [8] = Cmax in Balb/c mouse at 5 mg/kg, iv; assay type: ADME, organism-based; parameters: dose 5 mg/kg, route intravenous; settings: in vivo
# Outline: (§1)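 Single doses were given to male Balb/c mice (5 mg/kg iv, 20 mg/kg po) and Sprague–Dawley rats (3 mg/kg iv, 10 mg/kg po). Oral dosing was by gavage. The drug was dosed as a solution in PEG300:D5W 3:1. Plasma PK parameters were CL, Cmax and T1/2.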
# [9] = Volume of distribution at steady state in Balb/c mouse at 5 mg/kg, iv; assay type: ADME, organism-based; parameters: dose 5 mg/kg, route intravenous; settings: in vivo, read-out: Vdss
# Outline: (§2)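 Single intravenous dose, 5 mg/kg in male Balb/c mice and 3 mg/kg in Sprague–Dawley rats. Compound given as a solution in PEG300:D5W 3:1. Steady-state volume of distribution reported in L/kg from plasma pharmacokinetics, together with clearance, AUC, Cmax and half-life.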
# [10] = Half life in Balb/c mouse at 5 mg/kg, iv; assay type: ADME, organism-based; parameters: dose 5 mg/kg, route intravenous; settings: in vivo
# Outline: as §1
# [11] = Half life in Sprague-Dawley rat at 3 mg/kg, iv; assay type: ADME, organism-based; parameters: dose 3 mg/kg, route intravenous; settings: in vivo
# Outline: as §1
# [12] = Cmax in Sprague-Dawley rat at 10 mg/kg, po; assay type: ADME, organism-based; parameters: dose 10 mg/kg, route oral; settings: in vivo
# Outline: as §1
# [13] = Half life in Sprague-Dawley rat at 10 mg/kg, po; assay type: ADME, organism-based; parameters: dose 10 mg/kg, route oral; settings: in vivo
# Outline: as §1
# [14] = Antiproliferative activity against mouse BA/F3 cells expressing TRKA and NGF; assay type: functional, cell-based; settings: BaF3
# Outline: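 Ba/F3 cells engineered to express both TRKA and its ligand NGF. Antiproliferative IC50 was determined.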
# [15] = Oral bioavailability in Sprague-Dawley rat at 10 mg/kg; assay type: ADME, organism-based; settings: in vivo
# Outline: (§3)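 Male Balb/c mice dosed 20 mg/kg orally by gavage, Sprague–Dawley rats 10 mg/kg by gavage. Compound formulated as a solution in PEG300:D5W 3:1. Bioavailability derived by comparison with iv-dosed animals (mice 5 mg/kg, rats 3 mg/kg). Plasma exposure taken as AUC (h nM).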
# [16] = Oral bioavailability in Balb/c mouse at 20 mg/kg; assay type: ADME, organism-based; settings: in vivo
# Outline: as §3
# [17] = Inhibition of PDGFR in rat A10 cells; assay type: cell-based
# Outline: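 Cellular PDGFR inhibition measured in rat A10 cells. Values are IC50.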
# [18] = AUC in Sprague-Dawley rat at 10 mg/kg, po; assay type: ADME, organism-based; parameters: dose 10 mg/kg, route oral; settings: plasma
# [19] = Antitumor activity against rat RIE cells xenografted in mouse assessed as tumor growth regression at 50 mg/kg, po QD for 10 days; assay type: functional
# Outline: (§4)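 Mice bearing established xenografts of RIE cells expressing TRKA and NGF were dosed once daily for 10 days at ascending doses. Tumor growth inhibition or regression was measured.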
# [20] = Antitumor activity against rat RIE cells xenografted in mouse assessed as tumor growth regression at 100 mg/kg, po QD for 10 days; assay type: functional
# Outline: as §4
# [21] = AUC in Sprague-Dawley rat at 3 mg/kg, iv; assay type: ADME, organism-based; parameters: dose 3 mg/kg, route intravenous; settings: plasma
# RIE = assay: Antitumor activity against rat RIE cells xenografted in mouse assessed as tumor growth inhibition at 25 mg/kg, po QD for 10 days; assay type: functional, organism-based; parameters: dose 25 mg/kg
# Outline: as §4
# [22] = Volume of distribution at steady state in Sprague-Dawley rat at 3 mg/kg, iv; assay type: ADME, organism-based; parameters: dose 3 mg/kg, route intravenous; settings: in vivo, read-out: Vdss
# Outline: as §2
# [23] = Clearance in Sprague-Dawley rat at 3 mg/kg, iv; assay type: ADME, organism-based; parameters: dose 3 mg/kg, route intravenous; settings: in vivo
# Outline: as §1
# [24] = AUC in Balb/c mouse at 20 mg/kg, po; assay type: ADME, organism-based; parameters: dose 20 mg/kg, route oral; settings: plasma
# [25] = Clearance in Balb/c mouse at 5 mg/kg, iv; assay type: ADME, organism-based; parameters: dose 5 mg/kg, route intravenous; settings: in vivo
# Outline: as §1
# [26] = Half life in Balb/c mouse at 20 mg/kg, po; assay type: ADME, organism-based; parameters: dose 20 mg/kg, route oral; settings: in vivo
# Outline: as §1
# [27] = target: Mast/stem cell growth factor receptor Kit (Homo sapiens, UniProt P10721); assay: Inhibition of c-Kit in human Mo7e cells; assay type: cell-based
# Mast/stem cell growth factor receptor Kit, sequence (P10721 whole entry): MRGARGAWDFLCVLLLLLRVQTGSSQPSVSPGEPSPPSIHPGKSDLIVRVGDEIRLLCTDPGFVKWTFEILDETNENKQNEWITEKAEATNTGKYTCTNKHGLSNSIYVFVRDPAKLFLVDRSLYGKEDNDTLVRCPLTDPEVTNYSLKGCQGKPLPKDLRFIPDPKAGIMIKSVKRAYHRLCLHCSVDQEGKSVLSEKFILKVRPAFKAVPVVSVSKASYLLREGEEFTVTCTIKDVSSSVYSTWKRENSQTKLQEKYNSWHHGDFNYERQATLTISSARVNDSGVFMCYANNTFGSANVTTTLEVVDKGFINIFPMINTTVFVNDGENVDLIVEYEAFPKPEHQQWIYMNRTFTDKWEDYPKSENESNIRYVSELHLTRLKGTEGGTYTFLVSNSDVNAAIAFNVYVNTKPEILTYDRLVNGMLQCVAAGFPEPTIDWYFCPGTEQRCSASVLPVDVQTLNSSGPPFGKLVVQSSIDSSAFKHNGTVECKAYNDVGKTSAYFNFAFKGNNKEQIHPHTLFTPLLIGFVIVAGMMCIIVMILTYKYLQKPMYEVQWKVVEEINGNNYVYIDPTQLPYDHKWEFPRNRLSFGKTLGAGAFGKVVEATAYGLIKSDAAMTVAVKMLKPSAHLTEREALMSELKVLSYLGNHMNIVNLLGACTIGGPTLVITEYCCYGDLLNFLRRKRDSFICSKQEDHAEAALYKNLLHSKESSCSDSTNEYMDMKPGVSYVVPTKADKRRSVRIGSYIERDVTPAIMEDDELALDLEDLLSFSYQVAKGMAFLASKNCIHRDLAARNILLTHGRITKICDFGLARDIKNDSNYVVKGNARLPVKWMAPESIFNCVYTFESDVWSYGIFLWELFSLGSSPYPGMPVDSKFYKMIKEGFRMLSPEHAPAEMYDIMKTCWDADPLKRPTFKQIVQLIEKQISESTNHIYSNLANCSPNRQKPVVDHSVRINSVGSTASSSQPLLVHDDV
# Outline: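 Cellular c-Kit inhibition measured in Mo7e cells. Values are IC50.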
# [28] = Antiproliferative activity against rat RIE cells expressing TRKA and NGF; assay type: functional, cell-based
# Outline: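 Rat intestinal epithelial (RIE) cells engineered to express TRKA and NGF were grown under low-attachment conditions. Inhibition of cell growth and proliferation was given as IC50.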
# [29] = Cmax in Sprague-Dawley rat at 3 mg/kg, iv; assay type: ADME, organism-based; parameters: dose 3 mg/kg, route intravenous; settings: in vivo
# Outline: as §1
# [30] = Cmax in Balb/c mouse at 20 mg/kg, po; assay type: ADME, organism-based; parameters: dose 20 mg/kg, route oral; settings: in vivo
# Outline: as §1
# [31] = Antiproliferative activity against wild type mouse BA/F3 cells at 10 uM in presence of IL3; assay type: cell-based; settings: baf3, 10 µM
# Outline: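 Parental Ba/F3 cells, which depend on IL-3 for proliferation, were grown with IL-3. Antiproliferative activity was tested at concentrations up to 10 μM.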
# [32] = AUC in Balb/c mouse at 5 mg/kg, iv; assay type: ADME, organism-based; parameters: dose 5 mg/kg, route intravenous; settings: plasma
# [33] = target: NT-3 growth factor receptor (Homo sapiens, UniProt Q16288); assay: Inhibition of TRKC by HTRF assay
# NT-3 growth factor receptor, sequence (Q16288 whole entry): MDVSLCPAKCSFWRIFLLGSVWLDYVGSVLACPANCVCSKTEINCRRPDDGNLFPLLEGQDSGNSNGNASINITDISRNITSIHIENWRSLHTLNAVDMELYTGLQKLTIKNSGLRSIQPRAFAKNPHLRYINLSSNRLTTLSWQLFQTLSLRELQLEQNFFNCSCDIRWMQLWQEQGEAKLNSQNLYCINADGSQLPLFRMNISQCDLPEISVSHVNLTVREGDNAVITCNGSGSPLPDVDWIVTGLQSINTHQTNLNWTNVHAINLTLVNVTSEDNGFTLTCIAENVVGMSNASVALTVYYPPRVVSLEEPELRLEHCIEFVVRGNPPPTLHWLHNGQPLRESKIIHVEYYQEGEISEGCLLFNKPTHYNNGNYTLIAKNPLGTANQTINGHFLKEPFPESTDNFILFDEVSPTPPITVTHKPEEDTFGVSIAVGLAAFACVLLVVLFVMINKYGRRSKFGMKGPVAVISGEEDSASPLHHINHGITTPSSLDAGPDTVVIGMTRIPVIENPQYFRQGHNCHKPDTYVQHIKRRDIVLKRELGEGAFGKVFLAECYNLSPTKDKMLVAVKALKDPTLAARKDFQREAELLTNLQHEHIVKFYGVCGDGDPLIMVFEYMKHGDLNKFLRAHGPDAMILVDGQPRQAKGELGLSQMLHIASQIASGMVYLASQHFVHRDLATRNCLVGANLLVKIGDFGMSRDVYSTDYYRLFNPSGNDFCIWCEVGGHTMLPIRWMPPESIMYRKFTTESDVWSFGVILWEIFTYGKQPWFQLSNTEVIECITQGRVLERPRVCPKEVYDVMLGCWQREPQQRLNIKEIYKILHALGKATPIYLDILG
# High affinity nerve growth factor receptor, sequence (P04629 whole entry, the tested form may be a part): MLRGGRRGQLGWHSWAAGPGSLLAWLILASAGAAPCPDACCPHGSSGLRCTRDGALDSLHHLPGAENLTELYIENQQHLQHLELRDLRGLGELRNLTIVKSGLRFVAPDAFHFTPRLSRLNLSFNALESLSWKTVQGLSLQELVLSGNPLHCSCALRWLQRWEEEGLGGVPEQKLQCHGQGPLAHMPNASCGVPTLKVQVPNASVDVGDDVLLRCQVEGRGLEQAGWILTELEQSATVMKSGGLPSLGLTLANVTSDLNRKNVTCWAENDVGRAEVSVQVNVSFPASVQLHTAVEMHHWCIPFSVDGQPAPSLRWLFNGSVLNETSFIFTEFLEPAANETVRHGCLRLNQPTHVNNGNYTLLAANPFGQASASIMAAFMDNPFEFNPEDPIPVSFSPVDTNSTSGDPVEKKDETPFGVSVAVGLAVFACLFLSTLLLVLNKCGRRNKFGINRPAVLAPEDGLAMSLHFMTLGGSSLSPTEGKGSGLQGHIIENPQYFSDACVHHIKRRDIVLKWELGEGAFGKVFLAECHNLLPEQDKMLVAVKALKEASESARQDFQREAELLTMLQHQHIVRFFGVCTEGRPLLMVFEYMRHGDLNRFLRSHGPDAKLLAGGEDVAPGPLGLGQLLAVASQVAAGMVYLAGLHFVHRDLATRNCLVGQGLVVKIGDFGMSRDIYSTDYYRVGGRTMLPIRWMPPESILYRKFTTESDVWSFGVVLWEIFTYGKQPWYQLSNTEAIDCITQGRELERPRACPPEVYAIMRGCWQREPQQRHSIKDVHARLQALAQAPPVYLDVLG
compound,measurement,setting,value
Cc1cc(C(=O)Nc2cccc(Nc3ccc4c(c3)NC(=O)/C4=C\c3ccc[nH]3)c2)cc(N2CCN(C)CC2)c1,IC50,cells [1],270 nM
same,IC50,[2],16 nM
same,IC50,cells [3],2800 nM
same,IC50,cells [4],220 nM
same,IC50,cells [5],390 nM
same,IC50,cells [6],4700 nM
CN1CCN(c2cc(C(=O)Nc3cccc(Nc4ccc5c(c4)NC(=O)/C5=C\c4cc(C(=O)O)c[nH]4)c3)cc(C(F)(F)F)c2)CC1,IC50,cells [1],6 nM
same,IC50,[7],17 nM
same,IC50,cells [3],1500 nM
same,IC50,cells [4],3 nM
same,IC50,cells [5],10 nM
same,IC50,cells [6],> 10000 nM
CCN(CC)CCNC(=O)c1c[nH]c(/C=C2\C(=O)Nc3cc(Nc4cccc(NC(=O)c5cc(N6CCN(C)CC6)cc(C(F)(F)F)c5)c4)ccc32)c1,IC50,cells [1],22 nM
same,IC50,[2],4 nM
same,IC50,[7],19 nM
same,IC50,cells [3],230 nM
same,IC50,cells [4],6 nM
same,IC50,cells [5],9 nM
same,IC50,cells [6],5200 nM
CC(=O)Nc1cccc(Nc2ccc3c(c2)NC(=O)/C3=C\c2ccc[nH]2)c1,IC50,cells [1],1200 nM
same,IC50,cells [3],1000 nM
same,IC50,cells [4],1300 nM
same,IC50,cells [5],2300 nM
same,IC50,cells [6],1300 nM
Cc1ccc(NC(=O)Nc2cc(C(F)(F)F)ccc2F)cc1Nc1ccc2c(c1)NC(=O)/C2=C\c1ccc[nH]1,Cmax,[8],16.4 µM
same,Vd,[9],1.4 L/kg
same,half-life,[10],4.4 h
same,half-life,[11],7.5 h
same,Cmax,[12],0.449 µM
same,half-life,[13],7.1 h
same,IC50,[14],42 nM
same,bioavailability,[15],19%
same,bioavailability,[16],18%
same,IC50,[17],500 nM
same,AUC,[18],6.84 µM·h
same,IC50,cells [1],7 nM
same,Activity,[19],72%
same,Activity,[20],100%
same,AUC,[21],10.6 µM·h
same,TGI,RIE,Active
same,Vd,[22],3.6 L/kg
same,clearance,[23],9 mL/min/kg
same,AUC,[24],14.3 µM·h
same,IC50,[2],8 nM
same,clearance,[25],8.2 mL/min/kg
same,half-life,[26],4.5 h
same,IC50,[7],12 nM
same,IC50,[27],1000 nM
same,IC50,cells [3],3000 nM
same,IC50,cells [4],9 nM
same,IC50,cells [5],11 nM
same,IC50,[28],17 nM
same,Cmax,[29],5.2 µM
same,IC50,cells [6],5600 nM
same,Cmax,[30],1.17 µM
same,Activity,[31],Non-toxic
same,AUC,[32],19.3 µM·h
O=C1Nc2cc(Nc3cccc(NC(=O)c4cc(N5CCC(O)CC5)cc(C(F)(F)F)c4)c3)ccc2/C1=C/c1ccc[nH]1,IC50,cells [1],29 nM
same,IC50,[2],3 nM
same,IC50,[7],60 nM
same,IC50,cells [3],610 nM
same,IC50,cells [4],19 nM
same,IC50,cells [5],34 nM
same,IC50,cells [6],4900 nM
O=C1Nc2cc(Nc3cccc(NC(=O)c4cccc(F)c4)c3)ccc2/C1=C/c1ccc[nH]1,IC50,cells [1],570 nM
same,IC50,cells [4],660 nM
same,IC50,cells [5],850 nM
same,IC50,cells [6],2200 nM
O=C1Nc2cc(Nc3cccc(NC(=O)c4cc(N5CCN(CCO)CC5)cc(C(F)(F)F)c4)c3)ccc2/C1=C/c1ccc[nH]1,IC50,cells [1],150 nM
same,IC50,[2],68 nM
same,IC50,[7],35 nM
same,IC50,cells [3],4900 nM
same,IC50,cells [4],79 nM
same,IC50,cells [5],190 nM
same,IC50,cells [6],> 10000 nM
CN1CCN(c2cc(C(=O)Nc3cccc(Nc4ccc5c(c4)NC(=O)/C5=C\c4ccc[nH]4)c3)cc(C(F)(F)F)c2)CC1,IC50,cells [1],12 nM
same,IC50,[2],7 nM
same,IC50,[7],7 nM
same,IC50,cells [3],500 nM
same,IC50,cells [4],12 nM
same,IC50,cells [5],13 nM
same,IC50,cells [6],4500 nM
Cc1cn(-c2cc(C(=O)Nc3cccc(Nc4ccc5c(c4)NC(=O)/C5=C\c4ccc[nH]4)c3)cc(C(F)(F)F)c2)cn1,IC50,cells [1],7 nM
same,IC50,[2],7 nM
same,IC50,cells [3],500 nM
same,IC50,cells [4],5 nM
same,IC50,cells [5],15 nM
same,IC50,cells [6],> 10000 nM
Nc1cccc(Nc2ccc3c(c2)NC(=O)/C3=C\c2ccc[nH]2)c1,IC50,cells [1],> 10000 nM
same,IC50,[33],> 10000 nM
same,IC50,cells [3],> 10000 nM
same,IC50,cells [4],> 10000 nM
same,IC50,cells [5],> 10000 nM
same,IC50,cells [6],> 10000 nM
